From ChEMBL document CHEMBL6177937, “Design, synthesis, and biological evaluation of novel thiazole derivatives as PI3K/mTOR dual inhibitors” (RSC Med Chem, 2024)

Legend:
Type in all cases: functional
HL-60 [1] = assay: Cell cycle arrest in human HL-60 cells assessed as decrease in accumulation of cells at S-phase at 2.32 uM measured after 24 hrs by propidium iodide staining based flow cytometry relative to control; set-up: scale not given: the % may be the effect or the level left
SF-268 = assay: Growth inhibition of human SF-268 cells measured after 48 hrs by SRB assay
Summary of the method: (§1)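 NCI 60-line SRB screen: cells seeded […], grown 24 h at 37°C, 5% CO2, then exposed 48 h to five concentrations (10-fold or ½-log dilutions from DMSO stock). Adherent cells fixed with cold TCA (final 10%), suspension cells with 80% TCA (final 16%); SRB stained, read at 515 nm. GI50 from time-zero, control and treated absorbances.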

HL-60 [2] = assay: Cell cycle arrest in human HL-60 cells assessed as decrease in accumulation of cells at G2/M-phase at 2.32 uM measured after 24 hrs by propidium iodide staining based flow cytometry relative to control; set-up: scale not given: the % may be the effect or the level left
HL-60 [3] = assay: Cell cycle arrest in human HL-60 cells assessed as increase in accumulation of cells at G0/G1-phase at 2.32 uM measured after 24 hrs by propidium iodide staining based flow cytometry relative to control
SR = assay: Growth inhibition of human SR cells measured after 48 hrs by SRB assay; summary of the method: as §1
HL-60 [4] = assay: Cell cycle arrest in human HL-60 cells assessed as decrease in accumulation of cells at S-phase at 2.29 uM measured after 24 hrs by propidium iodide staining based flow cytometry relative to control; set-up: scale not given: the % may be the effect or the level left
HL-60 [5] = assay: Cell cycle arrest in human HL-60 cells assessed as increase in accumulation of cells at G0/G1-phase at 2.29 uM measured after 24 hrs by propidium iodide staining based flow cytometry relative to control
HL-60 [6] = assay: Cell cycle arrest in human HL-60 cells assessed as decrease in accumulation of cells at G2/M-phase at 2.29 uM measured after 24 hrs by propidium iodide staining based flow cytometry relative to control; set-up: scale not given: the % may be the effect or the level left

| Compound | Activity (HL-60 [1]) [%] | GI50 (SF-268) [µM] | TGI (SF-268) [µM] | Activity (HL-60 [2]) [%] | fold change (FC) (HL-60 [3]) | GI50 (SR) [µM] | TGI (SR) [µM] | CC50 (SR; read-out: LC50 (the source's name)) [µM] | Activity (HL-60 [4]) [%] | fold change (FC) (HL-60 [5]) | Activity (HL-60 [6]) [%] |
| --- | --- | --- | --- | --- | --- | --- | --- | --- | --- | --- | --- |
| CCOc1cc(/C=N/Nc2nc(-c3cccc([N+](=O)[O-])c3)cs2)ccc1O | 2.5 | 3.45 | 27.4 | 63.5 | 1.28 | 3.07 | > 100 | > 100 | – | – | – |
| O=[N+]([O-])c1cc(/C=N/Nc2nc(-c3ccc(Cl)cc3)cs2)ccc1Cl | – | 8.44 | 31.8 | – | – | – | – | – | 7.3 | 1.13 | 12.8 |
